Test results as given in ChEMBL document CHEMBL5661979, “Pharmacological inhibition of BMK1 suppresses tumor growth through promyelocytic leukemia protein” (Cancer Cell, 2010).
Calls of active or inactive are those of the source. The rule behind the calls is not given here.

Legend:
[1] = biological target: Serine/threonine-protein kinase 10 (Homo sapiens, UniProt O94804); assay: Inhibition of LOK in human HeLa cells lysate pre incubated for 15 mins followed by ADP acyl phosphate probe addition and measured after 10 mins by LC-MS/MS analysis; type: subcellular
[2] = biological target: Serine/threonine-protein kinase B-raf (Homo sapiens, UniProt P15056); assay: Inhibition of BRAF in human HeLa cells lysate at 2 uM pre incubated for 15 mins followed by ADP acyl phosphate probe addition and measured after 10 mins by LC-MS/MS analysis relative to control; type: subcellular; conditions: time 25.0 min
In short: (§1)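 KiNativ-type profiling in HeLa lysate (5 mg/mL total protein). Lysate preincubated 15 min with inhibitor at 50, 10, 2, 0.8 or 0 μM, then ATP or ADP acylphosphate probe added (5 μM final) for 10 min. Reaction stopped with urea and analysed by targeted MS, using up to four fragment ions per kinase peptide-probe conjugate. % inhibition calculated against untreated lysate. Duplicate reactions.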

[3] = biological target: Ribosomal protein S6 kinase alpha-1 (Homo sapiens, UniProt Q15418); assay: Inhibition of RSK1 domain 2 K2 site in human HeLa cells lysate pre incubated for 15 mins followed by ADP acyl phosphate probe addition and measured after 10 mins by LC-MS/MS analysis; type: subcellular
eIF-2-alpha kinase GCN2 [4] = biological target: T1, eIF-2-alpha kinase GCN2 (Homo sapiens, UniProt Q9P2K8); assay: Inhibition of GCN2 in human HeLa cells lysate at 10 uM pre incubated for 15 mins followed by ATP acyl phosphate probe addition and measured after 10 mins by LC-MS/MS analysis relative to control; type: subcellular; conditions: time 25.0 min
Lewis lung carcinoma = assay: In vivo inhibition of […] in mouse LL2 cells allografted in C57Bl/6 mouse assessed as decrease in Grb2 phosphorylation level for 2 weeks by Western blot analysis; type: functional, organism-based
[5] = biological target: T2, Serine/threonine-protein kinase A-Raf (Homo sapiens) (UniProt P10398); assay: Inhibition of ARAF in human HeLa cells lysate at 2 uM pre incubated for 15 mins followed by ATP acyl phosphate probe addition and measured after 10 mins by LC-MS/MS analysis relative to control; type: subcellular; conditions: time 25.0 min; in short: as §1
T2 sequence (whole entry): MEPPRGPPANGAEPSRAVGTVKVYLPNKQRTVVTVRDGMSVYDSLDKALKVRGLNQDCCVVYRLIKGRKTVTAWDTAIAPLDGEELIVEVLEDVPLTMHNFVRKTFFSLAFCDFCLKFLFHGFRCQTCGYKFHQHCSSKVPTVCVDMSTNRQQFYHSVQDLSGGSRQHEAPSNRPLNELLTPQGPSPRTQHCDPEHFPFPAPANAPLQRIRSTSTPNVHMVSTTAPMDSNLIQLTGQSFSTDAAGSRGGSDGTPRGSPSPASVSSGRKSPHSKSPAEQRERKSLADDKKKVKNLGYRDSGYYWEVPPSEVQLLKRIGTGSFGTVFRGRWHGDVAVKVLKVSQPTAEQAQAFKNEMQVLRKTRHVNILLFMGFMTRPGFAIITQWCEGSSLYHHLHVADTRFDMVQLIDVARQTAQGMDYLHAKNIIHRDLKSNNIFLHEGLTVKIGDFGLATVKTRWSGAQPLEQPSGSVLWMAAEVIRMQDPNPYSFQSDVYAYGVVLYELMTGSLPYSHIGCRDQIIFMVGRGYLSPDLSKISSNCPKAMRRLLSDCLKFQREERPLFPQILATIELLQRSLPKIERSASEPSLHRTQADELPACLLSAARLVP

[6] = biological target: p38 delta/gamma (Homo sapiens) (UniProt O15264+P53778); assay: Inhibition of p38d/p38g in human HeLa cells lysate at 10 uM pre incubated for 15 mins followed by ATP acyl phosphate probe addition and measured after 10 mins by LC-MS/MS analysis relative to control; type: subcellular; conditions: time 25.0 min
[7] = Oral bioavailability in Sprague-Dawley rat at 2 mg/kg measured up to 8 hrs by LC-MS/MS analysis; type: ADME, organism-based; conditions: in vivo
[8] = biological target: Glycogen synthase kinase-3 beta (Homo sapiens, UniProt P49841); assay: Inhibition of GSK3B isoform 2 in human HeLa cells lysate pre incubated for 15 mins followed by ADP acyl phosphate probe addition and measured after 10 mins by LC-MS/MS analysis; type: subcellular
[9] = biological target: T3, Serine/threonine-protein kinase Sgk3 (Homo sapiens, UniProt Q96BR1); assay: Inhibition of SGK3 K1 site in human HeLa cells lysate pre incubated for 15 mins followed by ATP acyl phosphate probe addition and measured after 10 mins by LC-MS/MS analysis; type: subcellular
T3 sequence (Q96BR1 whole entry): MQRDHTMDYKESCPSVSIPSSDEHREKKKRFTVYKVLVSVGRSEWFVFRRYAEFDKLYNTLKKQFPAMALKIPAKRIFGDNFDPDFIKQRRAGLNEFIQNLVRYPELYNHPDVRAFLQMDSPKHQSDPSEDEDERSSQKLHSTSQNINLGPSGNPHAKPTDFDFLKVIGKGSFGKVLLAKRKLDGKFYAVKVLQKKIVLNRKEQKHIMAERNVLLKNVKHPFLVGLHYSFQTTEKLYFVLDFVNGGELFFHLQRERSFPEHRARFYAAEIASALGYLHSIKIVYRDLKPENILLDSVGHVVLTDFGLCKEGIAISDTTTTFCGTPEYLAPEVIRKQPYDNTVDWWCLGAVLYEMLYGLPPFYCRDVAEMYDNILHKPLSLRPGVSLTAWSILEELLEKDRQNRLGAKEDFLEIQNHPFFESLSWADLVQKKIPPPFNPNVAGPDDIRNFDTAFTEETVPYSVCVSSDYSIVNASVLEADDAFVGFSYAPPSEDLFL

[10] = Inhibition of MST4/YSK1 in human HeLa cells lysate at 2 uM pre incubated for 15 mins followed by ADP acyl phosphate probe addition and measured after 10 mins by LC-MS/MS analysis relative to control; conditions: 25 min, condition cancer
eIF-2-alpha kinase GCN2 [11] = biological target: T1, eIF-2-alpha kinase GCN2; assay: Inhibition of GCN2 in human HeLa cells lysate at 50 uM pre incubated for 15 mins followed by ATP acyl phosphate probe addition and measured after 10 mins by LC-MS/MS analysis relative to control; type: subcellular; conditions: time 25.0 min
[12] = biological target: Ribosomal protein S6 kinase alpha-3 (Homo sapiens, UniProt P51812); assay: Inhibition of RSK2 domain 1 in human HeLa cells lysate pre incubated for 15 mins followed by ADP acyl phosphate probe addition and measured after 10 mins by LC-MS/MS analysis; type: subcellular
[13] = biological target: Serine/threonine-protein kinase D3 (Homo sapiens, UniProt O94806); assay: Inhibition of PKD3 in human HeLa cells lysate pre incubated for 15 mins followed by ADP acyl phosphate probe addition and measured after 10 mins by LC-MS/MS analysis; type: subcellular
A549 = assay: Antitumor activity against human A549 cells xenografted in NOD/SCID mouse assessed as reduction in BMK activation at 50 mg/kg, ip administered twice a day for 2 days by Western blot analysis; type: functional, organism-based; conditions: time 2.0 day
In short: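 A549 cells (1×10^6, in DMEM) were injected s.c. into the right flank of 6-week-old Nod/Scid mice. On day 21, mice received 50 mg/kg twice daily or carrier; 2 per group. After 2 days, tumors were homogenized in E1A buffer. Western blot read BMK1 activation (mobility shift) and p21, quantified by densitometry normalized to GAPDH.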

[14] = biological target: STE20-like serine/threonine-protein kinase (Homo sapiens, UniProt Q9H2G2); assay: Inhibition of SLK in human HeLa cells lysate pre incubated for 15 mins followed by ATP acyl phosphate probe addition and measured after 10 mins by LC-MS/MS analysis; type: subcellular

T1 sequence (Q9P2K8 whole entry): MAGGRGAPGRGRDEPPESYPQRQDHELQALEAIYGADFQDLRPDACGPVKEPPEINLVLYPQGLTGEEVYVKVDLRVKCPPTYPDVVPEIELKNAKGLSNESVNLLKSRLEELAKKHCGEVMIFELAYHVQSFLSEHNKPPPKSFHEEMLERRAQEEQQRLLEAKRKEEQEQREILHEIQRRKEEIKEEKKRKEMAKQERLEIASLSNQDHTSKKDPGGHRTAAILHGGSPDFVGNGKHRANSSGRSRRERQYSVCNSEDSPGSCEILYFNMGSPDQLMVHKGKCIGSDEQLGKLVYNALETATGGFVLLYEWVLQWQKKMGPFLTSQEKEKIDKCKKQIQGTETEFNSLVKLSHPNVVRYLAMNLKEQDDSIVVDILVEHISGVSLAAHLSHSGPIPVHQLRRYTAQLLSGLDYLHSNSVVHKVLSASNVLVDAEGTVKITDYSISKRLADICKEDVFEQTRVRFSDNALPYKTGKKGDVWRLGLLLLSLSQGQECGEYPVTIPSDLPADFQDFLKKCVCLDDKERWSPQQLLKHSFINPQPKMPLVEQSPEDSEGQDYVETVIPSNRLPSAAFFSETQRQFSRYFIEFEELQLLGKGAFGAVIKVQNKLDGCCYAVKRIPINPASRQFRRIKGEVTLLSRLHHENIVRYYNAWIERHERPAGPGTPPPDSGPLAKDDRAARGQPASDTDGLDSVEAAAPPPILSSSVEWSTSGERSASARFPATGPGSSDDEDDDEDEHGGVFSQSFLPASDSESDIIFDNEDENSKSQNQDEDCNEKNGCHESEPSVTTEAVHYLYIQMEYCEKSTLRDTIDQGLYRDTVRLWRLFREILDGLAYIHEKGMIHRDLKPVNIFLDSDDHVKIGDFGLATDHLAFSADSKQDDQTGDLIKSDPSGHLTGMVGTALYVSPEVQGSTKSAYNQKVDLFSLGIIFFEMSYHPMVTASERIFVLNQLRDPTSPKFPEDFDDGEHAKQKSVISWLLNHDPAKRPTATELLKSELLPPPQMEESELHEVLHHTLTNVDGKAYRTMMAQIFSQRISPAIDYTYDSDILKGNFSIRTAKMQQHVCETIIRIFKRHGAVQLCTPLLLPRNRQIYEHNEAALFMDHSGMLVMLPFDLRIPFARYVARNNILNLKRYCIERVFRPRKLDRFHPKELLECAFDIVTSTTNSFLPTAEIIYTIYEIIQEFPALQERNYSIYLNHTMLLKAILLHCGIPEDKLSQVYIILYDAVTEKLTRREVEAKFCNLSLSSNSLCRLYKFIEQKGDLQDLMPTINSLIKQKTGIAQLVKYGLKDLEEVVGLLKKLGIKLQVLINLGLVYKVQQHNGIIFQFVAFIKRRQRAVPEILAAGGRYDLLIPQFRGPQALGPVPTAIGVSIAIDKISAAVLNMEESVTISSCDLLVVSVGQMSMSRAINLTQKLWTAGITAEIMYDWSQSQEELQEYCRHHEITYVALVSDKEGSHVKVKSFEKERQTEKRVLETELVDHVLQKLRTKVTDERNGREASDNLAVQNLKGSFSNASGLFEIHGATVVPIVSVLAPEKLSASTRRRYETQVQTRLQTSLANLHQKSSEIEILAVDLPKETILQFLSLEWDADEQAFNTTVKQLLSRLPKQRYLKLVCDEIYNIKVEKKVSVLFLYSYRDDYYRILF
Sequence of Serine/threonine-protein kinase D3 (O94806 whole entry): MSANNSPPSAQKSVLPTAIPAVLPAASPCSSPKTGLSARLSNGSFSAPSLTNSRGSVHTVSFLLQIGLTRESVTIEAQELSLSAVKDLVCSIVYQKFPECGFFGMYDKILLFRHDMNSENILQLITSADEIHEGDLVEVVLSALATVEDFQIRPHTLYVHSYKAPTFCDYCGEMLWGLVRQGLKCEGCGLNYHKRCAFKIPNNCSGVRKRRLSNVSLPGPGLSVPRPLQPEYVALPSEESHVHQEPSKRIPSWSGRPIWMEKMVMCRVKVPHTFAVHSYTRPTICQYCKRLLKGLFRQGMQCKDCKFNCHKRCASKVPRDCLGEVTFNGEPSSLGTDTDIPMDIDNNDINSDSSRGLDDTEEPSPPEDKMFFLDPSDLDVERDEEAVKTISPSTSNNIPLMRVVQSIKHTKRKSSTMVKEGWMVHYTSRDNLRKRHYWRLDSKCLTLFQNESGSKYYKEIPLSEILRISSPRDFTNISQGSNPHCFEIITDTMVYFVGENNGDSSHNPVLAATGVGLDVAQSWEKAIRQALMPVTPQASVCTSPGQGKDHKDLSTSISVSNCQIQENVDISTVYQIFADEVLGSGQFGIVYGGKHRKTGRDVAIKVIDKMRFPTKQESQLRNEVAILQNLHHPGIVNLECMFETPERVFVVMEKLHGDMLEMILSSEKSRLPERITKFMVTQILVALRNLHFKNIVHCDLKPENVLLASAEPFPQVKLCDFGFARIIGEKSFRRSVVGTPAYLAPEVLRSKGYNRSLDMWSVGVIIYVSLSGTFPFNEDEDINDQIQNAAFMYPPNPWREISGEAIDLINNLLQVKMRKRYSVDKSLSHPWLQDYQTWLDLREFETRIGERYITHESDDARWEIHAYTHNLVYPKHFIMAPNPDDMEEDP
Sequence of Ribosomal protein S6 kinase alpha-3 (P51812 whole entry, the tested form may be a part): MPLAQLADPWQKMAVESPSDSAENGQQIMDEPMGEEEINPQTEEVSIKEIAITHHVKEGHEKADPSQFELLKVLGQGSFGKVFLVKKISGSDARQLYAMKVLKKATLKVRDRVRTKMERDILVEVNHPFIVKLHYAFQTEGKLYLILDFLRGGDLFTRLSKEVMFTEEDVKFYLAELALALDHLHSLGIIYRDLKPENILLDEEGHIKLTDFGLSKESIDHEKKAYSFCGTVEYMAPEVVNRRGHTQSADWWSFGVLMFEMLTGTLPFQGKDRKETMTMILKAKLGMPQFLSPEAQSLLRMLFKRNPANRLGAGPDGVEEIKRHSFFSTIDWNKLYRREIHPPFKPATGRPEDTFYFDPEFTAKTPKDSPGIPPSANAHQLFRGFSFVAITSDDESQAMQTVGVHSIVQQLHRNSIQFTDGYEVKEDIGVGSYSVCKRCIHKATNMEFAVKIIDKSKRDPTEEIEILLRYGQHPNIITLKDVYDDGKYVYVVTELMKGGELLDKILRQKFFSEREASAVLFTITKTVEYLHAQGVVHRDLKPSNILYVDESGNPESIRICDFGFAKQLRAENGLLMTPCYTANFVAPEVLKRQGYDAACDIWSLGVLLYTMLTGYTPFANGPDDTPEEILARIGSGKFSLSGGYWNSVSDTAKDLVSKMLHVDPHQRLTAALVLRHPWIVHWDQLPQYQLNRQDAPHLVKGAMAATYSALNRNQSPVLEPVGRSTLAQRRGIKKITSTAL
Sequence of Ribosomal protein S6 kinase alpha-1 (Q15418 whole entry, the tested form may be a part): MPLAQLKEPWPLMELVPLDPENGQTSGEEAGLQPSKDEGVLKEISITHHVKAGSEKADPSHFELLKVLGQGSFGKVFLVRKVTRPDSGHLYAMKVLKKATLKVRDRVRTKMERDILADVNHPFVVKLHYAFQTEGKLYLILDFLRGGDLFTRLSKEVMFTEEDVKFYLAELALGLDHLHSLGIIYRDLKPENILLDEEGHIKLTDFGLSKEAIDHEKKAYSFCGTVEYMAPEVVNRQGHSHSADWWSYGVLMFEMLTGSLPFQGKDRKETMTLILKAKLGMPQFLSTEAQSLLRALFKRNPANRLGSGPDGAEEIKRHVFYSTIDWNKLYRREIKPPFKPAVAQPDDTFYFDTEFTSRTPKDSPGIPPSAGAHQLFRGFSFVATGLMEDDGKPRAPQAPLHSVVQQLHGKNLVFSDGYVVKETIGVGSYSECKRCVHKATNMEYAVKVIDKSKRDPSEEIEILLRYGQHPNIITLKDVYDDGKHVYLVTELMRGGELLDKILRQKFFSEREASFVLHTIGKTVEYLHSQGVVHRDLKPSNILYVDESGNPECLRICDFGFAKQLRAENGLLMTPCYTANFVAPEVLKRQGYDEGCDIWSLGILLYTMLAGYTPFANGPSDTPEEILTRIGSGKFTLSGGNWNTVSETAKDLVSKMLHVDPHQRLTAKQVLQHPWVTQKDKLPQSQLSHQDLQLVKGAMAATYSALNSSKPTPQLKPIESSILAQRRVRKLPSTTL
Sequence of Serine/threonine-protein kinase B-raf (P15056 whole entry, the tested form may be a part): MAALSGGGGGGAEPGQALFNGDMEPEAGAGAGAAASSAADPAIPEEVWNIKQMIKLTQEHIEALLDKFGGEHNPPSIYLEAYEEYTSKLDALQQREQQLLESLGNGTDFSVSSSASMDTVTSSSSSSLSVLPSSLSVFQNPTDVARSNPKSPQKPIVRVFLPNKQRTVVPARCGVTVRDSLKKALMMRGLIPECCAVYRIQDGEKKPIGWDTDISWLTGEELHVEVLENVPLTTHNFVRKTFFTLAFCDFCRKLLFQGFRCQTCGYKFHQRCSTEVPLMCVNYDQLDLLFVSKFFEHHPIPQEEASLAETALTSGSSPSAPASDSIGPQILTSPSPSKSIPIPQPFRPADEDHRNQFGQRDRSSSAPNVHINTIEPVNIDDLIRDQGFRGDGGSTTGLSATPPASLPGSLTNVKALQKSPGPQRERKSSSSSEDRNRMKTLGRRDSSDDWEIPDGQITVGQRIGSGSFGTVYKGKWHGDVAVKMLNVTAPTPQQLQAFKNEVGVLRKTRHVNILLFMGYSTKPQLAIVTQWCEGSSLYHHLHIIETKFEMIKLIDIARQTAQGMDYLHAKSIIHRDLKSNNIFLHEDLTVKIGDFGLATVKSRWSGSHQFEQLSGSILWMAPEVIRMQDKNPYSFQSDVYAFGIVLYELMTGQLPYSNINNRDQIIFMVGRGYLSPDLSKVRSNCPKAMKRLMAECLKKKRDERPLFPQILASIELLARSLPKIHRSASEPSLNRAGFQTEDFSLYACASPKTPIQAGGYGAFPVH

CCOc1cc(N2CCC(O)CC2)ccc1Nc1ncc2c(n1)N(C)c1ccccc1C(=O)N2C
IC50 [1]: > 50 µM | inhibition [2]: 10.5% | IC50 [3]: 31 µM | inhibition (eIF-2-alpha kinase GCN2 [4]): -0.6% | inhibition (Lewis lung carcinoma): Active | inhibition [5]: 3.3% | inhibition [6]: 100% | bioavailability [7]: 69% | IC50 [8]: > 50 µM | IC50 [9]: > 50 µM | inhibition at 2 µM [10]: 11.3% | inhibition (eIF-2-alpha kinase GCN2 [11]): 7% | IC50 [12]: > 50 µM | IC50 [13]: > 50 µM | Activity (A549): Active | IC50 [14]: > 50 µM
